Assay [1] relates to Mus musculus. Nature of the assay: No behavioral change was observed after the peroral administration of compound in mice. Type of assay: functional.
The subject of assay [2] is Mus musculus. Nature of the assay: No behavioral change was observed after the intraperitoneal administration of compound in mice. Type of assay: functional.
The species named for assay [3] is Gallus gallus. Nature of the assay: Compound was examined in vitro for inhibition of AMPA (5 uM) evoked spreading depression in isolated retina prepared from young chicken. Type of assay: functional. Put shortly: (§1)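 Each compound was first screened at 20 µM in 6 retina preparations. Below 40% inhibition was recorded as IC50 >20 µM, and 40–60% as ~20 µM. Above 60%, IC50 was determined from 3–5 concentrations with 6 retinas per concentration.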

For assay [4], the system named is Mus musculus. Nature of the assay: Muscle relaxant activity of compound, administered intraperitoneally in mice was evaluated using inclined screen test. The format is functional. The note with it: ip. In outline: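 Inclined screen test for muscle relaxation in mice, with compound given ip 30 min before testing; 10 mice per dose at 3–4 doses. ED50 was derived by the Litchfield–Wilcoxon method.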

Assay [5] has as its system Mus musculus. Nature of the assay: Anticonvulsant activity of compound, administered perorally in mice was evaluated using maximal electroshock seizure model. The format is functional. The note with it: po. Put shortly:
(§2)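 Mice were dosed orally 60 min before maximal electroshock, using 10 mice per dose at 3–4 doses. ED50 was calculated by the Litchfield–Wilcoxon method.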

Assay [6] has as its system Mus musculus. Nature of the assay: Anticonvulsant activity of compound, administered perorally in mice was evaluated using maximal electroshock seizure model; values ranges from (40.5-54.7). Type of assay: functional. The following applies: po. Put shortly: as §2
In assay [7] the test system is Mus musculus. The experiment in a line: Increase of spontaneous motor activity, ataxy, stereotypia, licking, muscle rigidity was observed after the intraperitoneal administration of compound in mice. Type of assay: functional.
Assay [8] relates to Mus musculus. The experiment in a line: Increase of spontaneous motor activity, ataxy, stereotypia, licking, muscle rigidity was observed after the peroral administration of compound in mice. The format is functional.
For assay [9], the species on record is Rattus norvegicus. The experiment in a line: (§3) Compound was tested for inhibition of whole cell current induced […]. The format is functional. In outline: (§4)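 Patch-clamp whole-cell currents evoked by 5 µM AMPA; inhibition reported as IC50 or as percent inhibition at 5 µM compound.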
For assay [10], the species on record is Gallus gallus. Nature of the assay: Compound was examined in vitro for inhibition of kainate (5 uM) evoked spreading depression in isolated retina prepared from young chicken. The format is functional. Put shortly:
as §1

Assay [11] has as its system Mus musculus. Nature of the assay: Anticonvulsant activity of compound, administered perorally in mice was evaluated using maximal metrazole seizure model. The following applies: po. Type of assay: functional. Put shortly:
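Oral dosing in mice 60 min before 130 mg/kg metrazole ip, with lethality as the endpoint; 10 mice per dose at 3–4 doses. ED50 was obtained by the Litchfield–Wilcoxon method.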

Assay [12] has as its system Mus musculus. Nature of the assay: Loss of righting reflex was observed after the intraperitoneal administration of compound in mice. Type of assay: functional.
Assay [13] deals with Mus musculus. Nature of the assay: Loss of righting reflex was observed after the peroral administration of compound in mice. Type of assay: functional.
Assay [14] has as its system Mus musculus. Nature of the assay: Decrease of spontaneous motor activity, ataxy, mild muscle relaxation was observed after the intraperitoneal administration of compound in mice. The format is functional.
The subject of assay [15] is Mus musculus. The experiment in a line: Decrease of spontaneous motor activity, ataxy, mild muscle relaxation was observed after the peroral administration of compound in mice. Type of assay: functional.
Assay [16] has as its system Mus musculus. The experiment in a line: Adynamia was observed after the intraperitoneal administration of compound in mice. The format is functional.
Assay [17] concerns Mus musculus. Nature of the assay: Adynamia was observed after the peroral administration of compound in mice. Type of assay: functional.
The species entered for assay [18] is Rattus norvegicus. Described as §3. Type of assay: functional, cell-based. In outline: as §4

The term IC50 denotes the midpoint of a concentration-inhibition curve. Low values mean higher potency, high ones lower potency. The term ED50 denotes the dose at which the effect has come halfway, by size or by number of responders. A low value points to greater potency. As to `CCCCC(=O)N1CC(C)c2cc3c(cc2C(c2ccc(N)cc2)=N1)OCO3` (stereo not drawn), the Dose amounted to 200 mg/kg in [1] and 100 mg/kg in assay [2]. In addition, in assay [3], the IC50 is above 20 µM. Further, the values for the ED50 in assay [4] and in assay [5] were above 200 mg/kg and above 100 mg/kg, respectively.
Take `CC1CNN=C(c2ccc(N)cc2)c2cc3c(cc21)OCO3` (stereo not drawn): the ED50 in assay [6] worked out at 47.1 mg/kg; in assay [4], 100 mg/kg. Further, the Dose in assay [7] was 100 mg/kg; in assay [8], 200 mg/kg.
Usually Inhibition stands for the share of the control response that was lost under treatment. The compound `CNC(=O)N1CC(C)c2cc3c(cc2C(c2ccc(N)cc2)=N1)OCO3` (stereo not drawn) registered an Inhibition in [9] of 52.7%. For the same compound, the concentration for half-maximal inhibition (IC50) was 20 µM in assay [10] and 15.6 µM in [3]. For the same compound, the values for the ED50 in assay [11], in [4] and in assay [5] were 67.6 mg/kg, 55.9 mg/kg and 48.8 mg/kg, respectively. Besides, the Dose was determined as 100 mg/kg in assay [12] and 200 mg/kg in assay [13].
In the case of `CC1CN(C(=O)C2CC2)N=C(c2ccc(N)cc2)c2cc3c(cc21)OCO3` (stereo not drawn), the results for the Dose in assay [1] and in assay [2] were 200 mg/kg and 100 mg/kg, respectively. The IC50 in assay [3] was above 20 µM. In addition, the ED50 in [4] was above 200 mg/kg; in [5], above 100 mg/kg.
Turning to `CC1CN(c2ccccn2)N=C(c2ccc(N)cc2)c2cc3c(cc21)OCO3` (stereo not drawn), the Dose in [14] worked out at 100 mg/kg; in assay [15], 200 mg/kg. The IC50 in assay [3] is above 20 µM. In addition, the ED50 in assay [4] is above 200 mg/kg; in [5] it was above 100 mg/kg.
In the case of `CC(=O)N1CC(C)c2cc3c(cc2C(c2ccc(N)cc2)=N1)OCO3` (stereo not drawn), the Dose in assay [16] was found to be 100 mg/kg; in assay [17], 200 mg/kg. The compound also displayed an Inhibition in assay [9] of 54%. Besides, the 50% inhibitory concentration (IC50) in [10] turned out to be 3.4 µM; in assay [3] it was 20 µM. Further, the 50% effective dose (ED50) in assay [11] was 135 mg/kg; in assay [4], 95.3 mg/kg; in assay [5], 69.3 mg/kg.
With `CC1=NN=C(c2ccc(N)cc2)c2cc3c(cc2C1)OCO3` [GYKI-52466], the 50% inhibitory concentration (IC50) in [10] came to 9.5 µM; in assay [3], 6.3 µM; in assay [18] it was 9.9 µM. The ED50 in [11] worked out at 120 mg/kg; in assay [5], 37.4 mg/kg. Besides, the Dose turned out to be 100 mg/kg in assay [12] and 200 mg/kg in assay [13].
Turning to `CC(=O)N1N=C(c2ccc(N)cc2)c2cc3c(cc2C[C@H]1C)OCO3` [TALAMPANEL], the half-maximal inhibitory concentration (IC50) in assay [10] turned out to be 2.6 µM; in assay [3], 1.7 µM; in assay [18], 2.5 µM. The compound further registered an ED50 in [5] of 8.6 mg/kg. In addition, the figures for the Dose in [12] and in [13] were 100 mg/kg and 200 mg/kg, respectively.

The record behind these values is ChEMBL document CHEMBL1133353, “Structural analogues of some highly active non-competitive AMPA antagonists” (Bioorg Med Chem Lett, 2000).
